GRIN3A LBD mod = NR3A (human) ligand-binding domain modulation; NR3A LBD differential scanning fluorimetry, Tm shift; 0% = protein alone, 100% = glycine-bound protein; Tm shift relative to glycine control, % at 25 µM; actives 2.5% (n = 340,000);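 active means melting temperature shift of at least 10% of the positive control shift, at one fixed dose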
T cruzi repl = T. cruzi replication inhibition. T. cruzi beta-gal in NIH3T3, luminescence, 90 h. inhibition, % (concentration not given with the values). actives 1.4% (n = 300,000);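 active means mean inhibition across valid replicates above about 55%, limit read from the data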;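 further: signal also drops with host cell toxicity which is not excluded here; higher percent means less beta-gal luminescence so fewer parasites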
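Incubation – ≥90 h infection period, 3 h prior cell attachment · System – NIH/3T3 fibroblasts plus reporter T. cruzi · Doses – compound pinned at 50 nL/well, DMSO · Read-out basis – percent inhibition of parasite-derived β-gal signal · Signal – luminescent β-galactosidase signal after 60 min lysis · Also added – 5000 T. cruzi trypomastigotes/well · Medium – Low-serum DMEM with 2% FBS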
PREPL inh = human PREPL enzyme inhibition | inhibition, % at 5.96 µM | actives 0.68% (n = 320,000) | recombinant PREPL, fluorescence polarization activity-based probe; in the data active means inhibition above about 43%
Target sequence (Q4J6C6 whole entry, looked up): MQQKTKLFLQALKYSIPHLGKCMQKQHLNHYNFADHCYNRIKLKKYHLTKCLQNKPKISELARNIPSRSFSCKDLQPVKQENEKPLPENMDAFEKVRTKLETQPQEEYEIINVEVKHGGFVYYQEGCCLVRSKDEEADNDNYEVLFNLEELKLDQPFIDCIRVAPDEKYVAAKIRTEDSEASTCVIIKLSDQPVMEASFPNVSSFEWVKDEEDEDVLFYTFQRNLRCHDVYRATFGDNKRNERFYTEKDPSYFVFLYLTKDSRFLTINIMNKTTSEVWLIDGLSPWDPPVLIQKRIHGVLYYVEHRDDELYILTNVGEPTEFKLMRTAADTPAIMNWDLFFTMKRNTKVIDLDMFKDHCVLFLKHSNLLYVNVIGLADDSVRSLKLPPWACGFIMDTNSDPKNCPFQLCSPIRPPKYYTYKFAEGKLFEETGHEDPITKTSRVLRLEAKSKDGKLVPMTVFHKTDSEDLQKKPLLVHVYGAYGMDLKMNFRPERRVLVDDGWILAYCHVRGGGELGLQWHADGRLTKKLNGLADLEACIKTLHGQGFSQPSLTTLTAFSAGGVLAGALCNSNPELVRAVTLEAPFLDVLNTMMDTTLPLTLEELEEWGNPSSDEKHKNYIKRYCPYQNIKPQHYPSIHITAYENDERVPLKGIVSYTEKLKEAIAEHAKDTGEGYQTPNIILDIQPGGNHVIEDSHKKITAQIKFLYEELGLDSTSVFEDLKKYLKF
CSC inhib = blocks cancer stem cells | actives 1.1% (n = 300,000) | inhibition, % at 7.5 µM | cancer stem cell-like cells viability, luminescence; in the data active means inhibition above about 75%; tested in HMLE shEcad cells
CHOP inh = inhibitors of CHOP induction in ER stress response | CHO-K1 CHOP-promoter luciferase, tunicamycin-induced, 15-18 h | inhibition, % at 10 µM | actives 3.8% (n = 220,000) | AID 2732;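 active means compounds that reduced the stress-induced luciferase reporter signal by more than about 70% of percent inhibition, limit read from the data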
Beta apoptosis = blocks beta cell apoptosis | INS-1E cytokine-induced death, ATP luminescence, 48 h; percent of positive-control rescue, neutral wells zero | AID 435005 | protection from apoptosis, % (concentration not given with the values) | actives 0.8% (n = 300,000);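 active means Every replicate reaches about 75%, or at least half do and their mean reaches it too, limit read from the data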;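 further: higher means more ATP so stronger rescue from cytokine killing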
Large screens that a line does not name were inactive; ! = a repeat was not active. Hits are enriched below; roughly 6.7% of the tested compounds scored in any of these assays.

Nc1[nH]n(-c2ccccc2)c(=O)c1N=Nc1ccc2c(c1)OCCO2	none
COc1cc([N+](=O)[O-])ccc1NC(=O)CSc1n[nH]c(C(C)C)n1	none
O=C(Cc1ccccc1)NCC(=O)OCC(=O)c1ccc(Cl)c([N+](=O)[O-])c1	GRIN3A LBD mod 12.2 (no result: CSC inhib)
CC(=O)Nc1nnc(-c2ccc3c(c2)CCCC3)o1	none
Cc1cc(C(=O)OCC(=O)N2CCc3ccccc32)c(C)o1	CHOP inh 82
O=C(Nc1ccc(S(=O)(=O)Nc2cnc3ccccc3n2)cc1)c1ccc(Cl)cc1Cl	none (no result: CHOP inh)
Cc1ccc(S(=O)(=O)c2cc3cc(Br)ccc3oc2=O)cc1	none
C=CC[C@@H]1C=C(C)C[C@H](C)C[C@H](OC)[C@H]2O[C@@](O)(C(=O)C(=O)N3CCCC[C@H]3C(=O)O[C@H](/C(C)=C/[C@@H]3CC[C@@H](O)[C@H](OC)C3)[C@H](C)[C@@H](O)CC1=O)[C@H](C)C[C@@H]2OC	PREPL inh 55.3 (no result: GRIN3A LBD mod, CHOP inh)
COc1cccc(Nc2nc(-c3ccccc3O)nc3ccccc23)c1	GRIN3A LBD mod 32 (no result: CHOP inh)
COc1ccccc1/C=N/NC(=O)c1ccc(NC(=O)c2cccc([N+](=O)[O-])c2)cc1	none (no result: GRIN3A LBD mod)
CC(C)NC(=O)C(C)N1CCN(S(=O)(=O)c2ccc3ccccc3c2)CC1 (centres undefined)	none (no result: CHOP inh)
COc1cc(CNCCc2c[nH]c3ccccc23)ccc1OCc1ccc(F)cc1	CSC inhib active, CHOP inh 88.0
CCc1ccc(NC(=O)NCC2CCN(c3ccc(OC)cc3)C2)cc1 (centres undefined)	none
O=C(OCCN1C(=O)c2cccc3c(N4CCOCC4)ccc(c23)C1=O)c1ccccc1Cl	none
FC(F)Oc1ccc(NC(=S)NC23CC4CC(CC(C4)C2)C3)cc1	GRIN3A LBD mod 11.6 (no result: CSC inhib, CHOP inh)
O=C1C=C(c2cccc(Cl)c2)C[C@@H](c2ccc3c(c2)OCO3)C1	none (no result: T cruzi repl, CHOP inh)
Cc1ccc(C)[n+](CC(=O)c2ccc(-c3ccccc3)cc2)c1	none
CC(C)(C)c1ccc(C(=O)N2CCN(CCNC(=O)C(=O)NCc3ccc(Cl)cc3)CC2)cc1	T cruzi repl 66 (no result: CHOP inh)
Cc1cccnc1Nc1nc(-c2ccc(O)cc2O)cs1	GRIN3A LBD mod 25
COc1ccc(C(=O)c2ccc(N3CCN(C(=O)c4ccc(F)cc4)CC3)c(F)c2)cc1Br	T cruzi repl 61.3
O=C1c2ccccc2-c2onc3ccc(NCCCn4ccnc4)c1c23	PREPL inh 110
COc1ccc(Cl)cc1C(=O)NC(=S)Nc1cc(-c2nc3ccccc3[nH]2)ccc1C	GRIN3A LBD mod 18 (no result: T cruzi repl)
CN1CCN(/N=C/c2ccc(-c3ccc([N+](=O)[O-])cc3Cl)o2)CC1	T cruzi repl 58.6
COc1cc(OC)cc(C(=O)Nc2ccc(N3CCN(C(=O)c4cccs4)CC3)cc2)c1	none (no result: CHOP inh)
COc1ccc2oc(=N)c(C(=O)Nc3ccccc3Cl)cc2c1	none (no result: CHOP inh)
O=C(OCC(=O)N1CCc2ccccc2C1)c1c(F)cccc1Cl	none (no result: T cruzi repl, CHOP inh)
Oc1ccc(Nc2nc(-c3ccccc3O)nc3ccccc23)cc1	GRIN3A LBD mod 36, CSC inhib 83 (no result: PREPL inh, CHOP inh)
Cc1cc(NC(=O)CCCN2C(=O)/C(=C/c3cccs3)SC2=S)no1	CHOP inh 76
COc1ccc(N(C)C(=O)c2cnc(N3CCN(c4ncccn4)CC3)c3ccccc23)cc1	GRIN3A LBD mod 768.9
CC1CN(C(=O)CCc2cc(C(C)(C)C)c(O)c(C(C)(C)C)c2)CC(C)O1 (centres undefined)	none (no result: CHOP inh)
COCCNC(=O)C(=O)NCC1OCCN1S(=O)(=O)c1ccc(C)cc1 (centres undefined)	GRIN3A LBD mod 14.1 (no result: CHOP inh)
CC(C)c1ccc(NC2=CC(=O)CC(C)(C)C2)cc1	none (no result: CHOP inh)
CS/C(Nc1cc(Cl)ccc1Cl)=C(/C#N)C(=O)c1ccco1	none
O=[N+]([O-])c1ccc(N2CCCC2)cc1NC(c1ccccc1)c1ccccc1	GRIN3A LBD mod 14
CC(C)(C)c1ccc(-c2nc3n(c(=O)c2C#N)CCS3)cc1	none
Cc1cc(Nc2ccc([N+](=O)[O-])cc2)nc2ccccc12	GRIN3A LBD mod 39
Cc1c(O)cccc1C(=O)N[C@@H](CSc1ccccc1)[C@H](O)CN1C[C@H]2CCCC[C@H]2C[C@H]1C(=O)NC(C)(C)C	T cruzi repl 66.6!, CSC inhib 77.5! (no result: CHOP inh)
Cc1cc(OCC(O)CNC(C)c2ccccc2)ccc1C(C)C (centres undefined)	none (no result: CHOP inh)
CCN(CC)S(=O)(=O)c1ccc(C(O)=C(C#N)c2nc3ccccc3n2C)cc1	none (no result: T cruzi repl, PREPL inh, CSC inhib, CHOP inh, Beta apoptosis)
O=C(Nc1cccc(O)c1)c1cc2nc(-c3ccccc3)cc(-c3ccccc3)n2n1	GRIN3A LBD mod 20.3, CHOP inh 84.3
Cc1ccc2c(c1)c(N=O)c(O)n2Cc1ccc(Cl)cc1	CSC inhib 103.6
O=C(Nc1ccc2ncccc2c1)c1ccccc1Br	GRIN3A LBD mod 18 (no result: CHOP inh)
c1ccc(-c2nc(-n3ccnc3)nc(-n3ccnc3)n2)cc1	none
CCOc1ccc(N(CC(=O)N2CCN(c3ccc(F)cc3)CC2)S(=O)(=O)c2c(C)noc2C)cc1	none (no result: CHOP inh)
Cc1ccc(CSc2nnc([C@@H]3CCCN3C(=O)OC(C)(C)C)o2)cc1	none
Cc1ccc2c(c1)-n1c(nc3ccccc3c1=O)C(Cc1ccccc1)NC2=O (centres undefined)	none (no result: GRIN3A LBD mod, T cruzi repl, CSC inhib, CHOP inh)
Cc1cc(C(=O)CCC(=O)NCc2ccccc2F)c(C)s1	none (no result: CHOP inh)
CCC(=O)Nc1ccc(Br)cn1	GRIN3A LBD mod 233
COc1ccc(CCNC(=O)/C=C\c2ccccc2)cc1OC	none
COc1ccc(N2C(=O)CC(N3CCN(Cc4ccc5c(c4)OCO5)CC3)C2=O)cc1 (centres undefined)	none
CC(OC(=O)/C=C/c1ccco1)C(=O)NC1CCCCC1C (centres undefined)	none (no result: T cruzi repl, CSC inhib, CHOP inh)
COc1cccc(NC(=O)CN(C)CC(=O)NCC(=O)Nc2ccc(F)cc2)c1	GRIN3A LBD mod 19 (no result: T cruzi repl, CHOP inh)
CCN(CC)S(=O)(=O)c1ccc(C(=O)NCCSc2c[nH]c3ccccc23)cc1	none
COc1cc2cc(-c3ccc(O)cc3O)nc(C)c2cc1OC	GRIN3A LBD mod 29 (no result: CHOP inh)
O=C(N/N=C\c1cn(-c2ccccc2)nc1-c1ccccc1)c1ccc(Br)o1	Beta apoptosis 110.0
COc1cccc(CNc2ccc3[nH]c(=O)[nH]c3c2)c1OCc1ccc(F)cc1	none (no result: PREPL inh, CHOP inh)
Cc1ccc(N(CC(=O)NCCc2ccccc2)C(=O)CCC(=O)Nc2cc(C)ccn2)cc1	none (no result: CHOP inh)
CCOc1ccc(Oc2ccc(C(F)(F)F)cc2N)cc1	CHOP inh 78.2
COc1ccc(CC(=O)Oc2ccc(Cl)cc2Br)cc1S(=O)(=O)N1CCOCC1	none (no result: CHOP inh)
O=[N+]([O-])c1ccc(S(=O)(=O)CC(CN2CCOCC2)N2CCOCC2)cc1 (centres undefined)	none
Cc1cc(C)c2c(N)c(C(=O)Nc3c(C)n(C)n(-c4ccccc4)c3=O)sc2n1	none (no result: CHOP inh)
Cc1ccc(C)c(S(=O)(=O)Nc2ccc(O)c3ccccc23)c1	Beta apoptosis 98.5 (no result: CHOP inh)
N#Cc1ccc(-c2ccc(F)cc2)nc1Oc1ccc(F)cc1	CHOP inh 81
Cc1ccc(-n2nc3c(N4CCC(C(=O)NCCc5ccccc5C)CC4)nnc(C)c3c2C)cc1	T cruzi repl 55, CSC inhib 83 (no result: CHOP inh)

High-throughput results deposited in PubChem by several laboratories.
